Data taken from PMC3188381 (Anti-cancer drugs, 2011).
Where two headings read alike, the source gives them in different places. Blank lines part the entries; values can stand above or below the compound they belong to.

How the values were obtained:
SKOV3 cells [1] = experiment: Western blot of cell lysates, SKOV3; assay type: cell-based, human; conditions: for Cleaved PARP protein expression / Cleaved caspase-3 protein expression: SKOV3, 24 hours, 50 μM LiCl, 5 μM 9ING41, 25 μM SB216763
How it was run: (§1)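 Lysates taken after 24 h treatment with test compound or 0.1% DMSO, in Tris-HCl pH 7.6/NaCl/NP-40/deoxycholate/SDS buffer with protease and phosphatase inhibitors, protein equalised by BCA. Run on reducing 10% Bis-Tris gels and transferred to PVDF. Blocked in 5% milk TBS-T; cleaved caspase-3 in 5% BSA PBS-0.5% tween; cyclin D1 in 5% BSA TBS-T. Probed with rabbit primaries (total GSK3β, actin as controls) and HRP anti-rabbit, detected by chemiluminescence. Densitometry from triplicate blots.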

OVCA432 cells [2] = experiment: Western blot of cell lysates, OVCA432; assay type: cell-based, human; conditions: for Cleaved PARP protein expression / Cleaved caspase-3 protein expression: OVCA432, 24 hours, 50 μM LiCl, 5 μM 9ING41, 25 μM SB216763
How it was run: as §1

[3] = Range-finding toxicity study; conditions: rats, oral, 8 days observation
[4] = system: OVCA432 ovarian cancer cells; experiment: Proliferation assay; assay type: cell-based, human; conditions: read-out: IC50 (μM) OVCA432
[5] = Bioavailability and plasma pharmacokinetics; assay type: in vivo, Sprague-Dawley rats; conditions: rat
How it was run: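 Male Sprague-Dawley rats dosed at 10 mg/kg iv and 400 mg/kg po. Blood drawn into EDTA (n=3), kept on ice and processed within 30 min. Plasma spun at 2–8 °C for 15 min and stored at -80 °C. Acetonitrile with 100 ng/ml hexylnicotinate internal standard added, then vortexed and centrifuged at 18000g. Supernatant run by LC-MS/MS. Non-compartmental PK analysis.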

[6] = system: SKOV3 ovarian cancer cells; experiment: Proliferation assay; assay type: cell-based, human; conditions: read-out: IC50 (μM) SKOV3
OVCA432 cells [7] = experiment: DAPI staining for apoptotic cells, OVCA432; assay type: cell-based, human; conditions: OVCA432, 24 hrs; 50 μM LiCl, 5 μM 9ING41, 25 μM SB216763; vs DMSO
How it was run: (§2)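 OVCA432 grown in supplemented MEM and SKOV3 in McCoy's 5A, both with 10% FBS, at 37 °C, 5% CO2. Cells plated at 5 × 10^4 per chamber-slide well and left to attach overnight. Exposed one day to test compound or 0.1% DMSO, then fixed in 4% paraformaldehyde and mounted in DAPI medium. Nuclei with condensed DNA or […] fragmentation counted in 3 fields (20× objective), triplicate experiments.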

SKOV3 cells [8] = experiment: TUNEL staining, SKOV3; assay type: cell-based, human; conditions: SKOV3, 24 hours, 5 μM 9ING41; vs DMSO
How it was run: (§3)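 Cells plated at 5 × 10^4 per chamber-slide well, attached overnight at 37 °C, then treated 24 h with test compound or 0.1% DMSO. Fixed in 4% paraformaldehyde. Stained with a colorimetric TUNEL kit per manufacturer. Brown TUNEL-positive cells counted in 3 fields imaged with a 20× objective, from triplicate experiments.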

SKOV3 cells [9] = experiment: DAPI staining for apoptotic cells, SKOV3; assay type: cell-based, human; conditions: SKOV3, 24 hrs; 5 μM 9ING41; vs DMSO
How it was run: as §2

OVCA432 cells [10] = experiment: TUNEL staining, OVCA432; assay type: cell-based, human; conditions: OVCA432, 24 hours, 5 μM 9ING41; vs DMSO
How it was run: as §3

SKOV3 xenograft = conditions: drugs and cells mixed before subcutaneous injection; cited from earlier work
[11] = system: SKOV3 ovarian cancer cells; conditions: cited from earlier work
[12] = OVCA432 cells, 4 days (96 hours), concentration required to kill 50% of the cells
[13] = SKOV3 cells, 4 days (96 hours), concentration required to kill 50% of the cells

Compound: Cn1cc(C2=C(c3coc4ccc(F)cc34)C(=O)NC2=O)c2cc3c(cc21)OCO3 [9-ING-41]
Cyclin D1 expression (SKOV3 cells [1]; SKOV3, 5 μM 9ING41, 24 hours): increased
Phosphorylation of GSK3β ser9 (normalized to total GSK3β) (SKOV3 cells [1]; SKOV3, 5 μM 9ING41, 24 hours): increased phosphorylation
Phosphorylation of glycogen synthase (SKOV3 cells [1]; SKOV3, 5 μM 9ING41, 24 hours): significantly inhibited
Cleaved PARP protein expression (SKOV3 cells [1]): cleaved product of PARP was detected
Cleaved caspase-3 protein expression (SKOV3 cells [1]): increase in cleaved caspase-3
Phosphorylation of GSK3β ser9 (normalized to total GSK3β) (OVCA432 cells [2]; OVCA432, 5 μM 9ING41, 24 hours): increased phosphorylation
Phosphorylation of glycogen synthase (OVCA432 cells [2]; OVCA432, 5 μM 9ING41, 24 hours): significantly inhibited
Cleaved PARP protein expression (OVCA432 cells [2]): cleaved product of PARP was detected
Cleaved caspase-3 protein expression (OVCA432 cells [2]): increase in cleaved caspase-3
Maximum tolerated dose (MTD) [3]: greater than 500 mg/kg
IC50 [4, 12]: 11.2 µM
AUC (area under the concentration-time curve) ([5]; iv 10 mg/kg): 2740 ng·h/mL
CL (systematic clearance) ([5]; iv 10 mg/kg): 61.5 mL/min/kg
Co (plasma concentration at T = 0) ([5]; iv 10 mg/kg): 1390 ng/mL
T1/2 (apparent elimination half-life) ([5]; iv 10 mg/kg): 4.85 h
V (volume of distribution) ([5]; iv 10 mg/kg): 26.2 L/kg
Elimination half-life ([5]; iv 10 mg/kg and po 400 mg/kg): 4.0 to 4.85 h
Volumes of distribution ([5]; iv 10 mg/kg and po 400 mg/kg): ≥ 26 L/kg
Plasma level C ([5]; iv 10 mg/kg, 0.083 h): 1390 ng/mL
Plasma level C ([5]; iv 10 mg/kg, 0.167 h): 1410 ng/mL
Plasma level C ([5]; iv 10 mg/kg, 0.5 h): 1190 ng/mL
Plasma level C ([5]; iv 10 mg/kg, 1 h): 690 ng/mL
Plasma level C ([5]; iv 10 mg/kg, 2 h): 367 ng/mL
Plasma level C ([5]; iv 10 mg/kg, 4 h): 139 ng/mL
Plasma level C ([5]; iv 10 mg/kg, 6 h): 77 ng/mL
Plasma level C ([5]; iv 10 mg/kg, 8 h): 41 ng/mL
Plasma level C ([5]; iv 10 mg/kg, 24 h): 6.7 ng/mL
AUC (area under the concentration-time curve) ([5]; po 400 mg/kg): 4950 ng·h/mL
CL (systematic clearance) ([5]; po 400 mg/kg): 2210 mL/min/kg
T1/2 (apparent elimination half-life) ([5]; po 400 mg/kg): 4.0 h
V (volume of distribution) ([5]; po 400 mg/kg): 810 L/kg
F (bioavailability) ([5]; po 400 mg/kg vs iv 10 mg/kg): 4.5%
Plasma level C ([5]; po 400 mg/kg, 0.083 h): 4.7 ng/mL
Plasma level C ([5]; po 400 mg/kg, 0.167 h): 18.2 ng/mL
Plasma level C ([5]; po 400 mg/kg, 0.5 h): 156 ng/mL
Plasma level C ([5]; po 400 mg/kg, 1 h): 540 ng/mL
Plasma level C ([5]; po 400 mg/kg, 2 h): 820 ng/mL
Plasma level C ([5]; po 400 mg/kg, 4 h): 934 ng/mL
Plasma level C ([5]; po 400 mg/kg, 6 h): 340 ng/mL
Plasma level C ([5]; po 400 mg/kg, 8 h): 123 ng/mL
Plasma level C ([5]; po 400 mg/kg, 24 h): 8.3 ng/mL
IC50 [6, 13]: 10.5 µM
Induction of apoptosis (DAPI) (OVCA432 cells [7]): induced apoptosis
Apoptosis (TUNEL-positive cells) (SKOV3 cells [8]): significantly increased apoptosis
Induction of apoptosis (DAPI) (SKOV3 cells [9]): induced apoptosis
Apoptosis (TUNEL-positive cells) (OVCA432 cells [10]): significantly increased apoptosis

Compound: COc1cccc2c(C3=C(c4cn(C)c5cc(Cl)c(F)cc45)C(=O)NC3=O)coc12 [9-ING-87]
IC50 [4, 12]: 10.7 µM
IC50 [6, 13]: 42.7 µM

Compound: [Cl-].[Li+] [LiCl, Lithium chloride, reference compound]
Cleaved PARP protein expression (SKOV3 cells [1]): absence
Cleaved caspase-3 protein expression (SKOV3 cells [1]): absence
Cleaved PARP protein expression (OVCA432 cells [2]): absence
Cleaved caspase-3 protein expression (OVCA432 cells [2]): absence
SKOV3 tumor growth (SKOV3 xenograft): significantly slow SKOV3 tumor growth
Induction of apoptosis (DAPI) (OVCA432 cells [7]): induced apoptosis
Growth inhibition of SKOV3 [11]: growth inhibited

IC50 ([4]; Homo sapiens, OVCA432, 96 h): > 50 µM
IC50 ([6]; Homo sapiens, SK-OV-3, 96 h): > 50 µM
Compound: Cn1cc(C2=C(c3ccc(Cl)cc3Cl)C(=O)NC2=O)c2ccccc21 [SB216763, reference compound]
Cleaved PARP protein expression (SKOV3 cells [1]): absence
Cleaved caspase-3 protein expression (SKOV3 cells [1]): absence
Cleaved PARP protein expression (OVCA432 cells [2]): absence
Cleaved caspase-3 protein expression (OVCA432 cells [2]): absence
Induction of apoptosis (DAPI) (OVCA432 cells [7]): induced apoptosis
Growth inhibition of SKOV3 [11]: growth inhibited
